Legend:
Type in all cases: functional
CCRF-CEM = assay: Anticancer activity against human CCRF-CEM cells after 48 hrs by SRB assay; conditions: for CC50: read-out: LC50 (the source's name)
Method in brief: (§1)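 NCI five-dose screen. Cells in RPMI 1640 with 5% FBS and 2 mM L-glutamine, seeded at 5000–40,000 cells/well according to doubling time, then pre-incubated 24 h at 37 °C in 5% CO2. Drugs dissolved in DMSO, five concentrations by 10-fold or 1/2-log dilution. Cells fixed with TCA, SRB-stained, A515 read. IC50 solved from [(Ti−Tz)/(C−Tz)]×100 = 50.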

MOLT-4 = assay: Anticancer activity against human MOLT4 cells after 48 hrs by SRB assay; conditions: MOLT-4, 48 h; for CC50: read-out: LC50 (the source's name)
A549 = assay: Anticancer activity against human A549 cells after 48 hrs by SRB assay; conditions: A549, 48 h; method in brief: as §1
NCI-H226 = assay: Anticancer activity against human NCI-H226 cells after 48 hrs by SRB assay; conditions: NCI-H226, 48 h
NCI-H322M = assay: Anticancer activity against human NCI-H322M cells after 48 hrs by SRB assay; conditions: for CC50: read-out: LC50 (the source's name)
NCI-H460 = assay: Anticancer activity against human NCI-H460 cells after 48 hrs by SRB assay; conditions: NCI-H460, 48 h
HCC 2998 = assay: Anticancer activity against human HCC2998 cells after 48 hrs by SRB assay; conditions: HCC 2998, 48 h; for CC50: read-out: LC50 (the source's name); method in brief: as §1
HCT-15 = assay: Anticancer activity against human HCT15 cells after 48 hrs by SRB assay; conditions: HCT-15, 48 h; for CC50: read-out: LC50 (the source's name); method in brief: as §1
KM12 = assay: Anticancer activity against human KM12 cells after 48 hrs by SRB assay; conditions: KM12, 48 h; for CC50: read-out: LC50 (the source's name); method in brief: as §1
SW-620 = assay: Anticancer activity against human SW620 cells after 48 hrs by SRB assay; conditions: SW-620, 48 h; for CC50: read-out: LC50 (the source's name)
Method in brief: (§2)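 NCI-60 five-dose mode: cells in RPMI 1640 with 5% FBS and 2 mM glutamine, plated at 5000–40,000 cells/well, and preincubated 24 h, with time-zero plates TCA-fixed. Drug given at five concentrations (10-fold or ½-log serial dilutions). Cold TCA fixation 60 min at 4 °C, SRB stain, Tris solubilization, A515. IC50 taken where [(Ti−Tz)/(C−Tz)]×100 = 50.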

SF-295 = assay: Anticancer activity against human SF295 cells after 48 hrs by SRB assay; conditions: SF-295, 48 h; for CC50: read-out: LC50 (the source's name)
SNB-19 = assay: Anticancer activity against human SNB19 cells after 48 hrs by SRB assay; conditions: SNB-19, 48 h; for CC50: read-out: LC50 (the source's name)
SNB-75 = assay: Anticancer activity against human SNB75 cells after 48 hrs by SRB assay; conditions: SNB-75, 48 h; for CC50: read-out: LC50 (the source's name)
M14 = assay: Anticancer activity against human M14 cells after 48 hrs by SRB assay; conditions: M14, 48 h; for CC50: read-out: LC50 (the source's name); method in brief: as §1
SK-MEL-28 = assay: Anticancer activity against human SK-MEL-28 cells after 48 hrs by SRB assay; conditions: SK-MEL-28, 48 h; for CC50: read-out: LC50 (the source's name)
UACC-257 = assay: Anticancer activity against human UACC257 cells after 48 hrs by SRB assay; conditions: UACC-257, 48 h; for CC50: read-out: LC50 (the source's name); method in brief: as §2
UACC-62 = assay: Anticancer activity against human UACC62 cells after 48 hrs by SRB assay; conditions: UACC-62, 48 h; for CC50: read-out: LC50 (the source's name); method in brief: as §2
IGROV-1 = assay: Anticancer activity against human IGROV1 cells after 48 hrs by SRB assay; conditions: IGROV-1, 48 h; for CC50: read-out: LC50 (the source's name); method in brief: as §1
OVCAR-3 = assay: Anticancer activity against human OVCAR3 cells after 48 hrs by SRB assay; conditions: OVCAR-3, 48 h; for CC50: read-out: LC50 (the source's name)
OVCAR-8 = assay: Anticancer activity against human OVCAR8 cells after 48 hrs by SRB assay; conditions: OVCAR-8, 48 h
A498 = assay: Anticancer activity against human A498 cells after 48 hrs by SRB assay; conditions: A498, 48 h; for CC50: read-out: LC50 (the source's name); method in brief: as §1
ACHN = assay: Anticancer activity against human ACHN cells after 48 hrs by SRB assay; conditions: for CC50: read-out: LC50 (the source's name); method in brief: as §1
SN12C = assay: Anticancer activity against human SN12C cells after 48 hrs by SRB assay; conditions: for CC50: read-out: LC50 (the source's name)
TK-10 = assay: Anticancer activity against human TK10 cells after 48 hrs by SRB assay; conditions: TK-10, 48 h; for CC50: read-out: LC50 (the source's name); method in brief: as §2
UO-31 = assay: Anticancer activity against human UO31 cells after 48 hrs by SRB assay; conditions: UO-31, 48 h; for CC50: read-out: LC50 (the source's name); method in brief: as §2
PC-3 = assay: Anticancer activity against human PC3 cells after 48 hrs by SRB assay; conditions: PC-3, 48 h; for CC50: read-out: LC50 (the source's name)
DU-145 = assay: Anticancer activity against human DU145 cells after 48 hrs by SRB assay; conditions: DU-145, 48 h; for CC50: read-out: LC50 (the source's name); method in brief: as §1
MCF7 = assay: Anticancer activity against human MCF7 cells after 48 hrs by SRB assay; conditions: MCF7, 48 h; for CC50: read-out: LC50 (the source's name); method in brief: as §1
MDA-MB-231 = assay: Anticancer activity against human MDA-MB-231 cells after 48 hrs by SRB assay; conditions: MDA-MB-231, 48 h; for CC50: read-out: LC50 (the source's name); method in brief: as §1
[1] = Anticancer activity against human Hs 578T cells after 48 hrs by SRB assay; conditions: for CC50: read-out: LC50 (the source's name); method in brief: as §1

## COc1cccc(-c2nc3sccn3c2-c2ccnc(NCCNC(=O)Nc3cccc(C(F)(F)F)c3)n2)c1
CCRF-CEM
  GI50: 8.43 µM
  TGI: > 100 µM
  CC50: > 100 µM
MOLT-4
  GI50: 3.27 µM
  TGI: 9.94 µM
  CC50: > 100 µM
A549
  GI50: 3.82 µM
  LC50 (concentration giving 50% net tumour cell kill): > 100 µM
  TGI: 17.1 µM
NCI-H226
  GI50: 4.58 µM
  LC50 (concentration killing 50% of tumour cells): > 100 µM
  TGI: 68.6 µM
NCI-H322M
  GI50: 7.23 µM
  TGI: > 100 µM
  CC50: > 100 µM
NCI-H460
  GI50: 2.94 µM
  LC50: > 100 µM
  TGI: 14.4 µM
HCC 2998
  GI50: 3.75 µM
  TGI: 18.7 µM
  CC50: > 100 µM
HCT-15
  GI50: 3.05 µM
  TGI: 16.4 µM
  CC50: > 100 µM
KM12
  GI50: 3.36 µM
  TGI: 10.1 µM
  CC50: 39.3 µM
SW-620
  GI50: 4.47 µM
  TGI: 91.5 µM
  CC50: > 100 µM
SF-295
  GI50: 2.8 µM
  TGI: 14.9 µM
  CC50: > 100 µM
SNB-19
  GI50: 7.77 µM
  TGI: > 100 µM
  CC50: > 100 µM
SNB-75
  GI50: 3.41 µM
  TGI: 21.7 µM
  CC50: > 100 µM
M14
  GI50: 2960 nM
  TGI: 8.48 µM
  CC50: 29.2 µM
SK-MEL-28
  GI50: 5360 nM
  TGI: 26.2 µM
  CC50: > 100 µM
UACC-257
  GI50: 4.34 µM
  TGI: 16.5 µM
  CC50: 65.9 µM
UACC-62
  GI50: 2.55 µM
  TGI: 7.48 µM
  CC50: 27.7 µM
IGROV-1
  GI50: 3.32 µM
  TGI: 21.8 µM
  CC50: > 100 µM
OVCAR-3
  GI50: 4.22 µM
  TGI: 20.3 µM
  CC50: > 100 µM
OVCAR-8
  GI50: 3.28 µM
  TGI: 9.79 µM
OVCAR-8; read-out: LC50 (the source's name)
  CC50: 66.2 µM
A498
  GI50: 2.44 µM
  TGI: 17.5 µM
  CC50: > 100 µM
ACHN
  GI50: 3.17 µM
  TGI: 19.1 µM
  CC50: > 100 µM
SN12C
  GI50: 4.03 µM
  TGI: 26.5 µM
  CC50: > 100 µM
TK-10
  GI50: 3.6 µM
  TGI: 18.8 µM
  CC50: > 100 µM
UO-31
  GI50: 2.88 µM
  TGI: 24.8 µM
  CC50: > 100 µM
PC-3
  GI50: 2.47 µM
  TGI: 11.9 µM
  CC50: > 100 µM
DU-145
  GI50: 5.13 µM
  TGI: 95.5 µM
  CC50: > 100 µM
MCF7
  GI50: 3.12 µM
  TGI: 13.3 µM
  CC50: > 100 µM
MDA-MB-231
  GI50: 3.47 µM
  TGI: 12 µM
  CC50: > 100 µM
[1]
  GI50: 3.15 µM
  TGI: 29 µM
  CC50: > 100 µM

## O=C(NCCNc1nccc(-c2c(-c3cccc(O)c3)nc3sccn23)n1)c1ccccc1O
CCRF-CEM
  GI50: 3.43 µM
  TGI: > 100 µM
  CC50: > 100 µM
MOLT-4
  GI50: 2.97 µM
  TGI: 21.7 µM
  CC50: > 100 µM
A549
  GI50: 11 µM
  LC50 (concentration giving 50% net tumour cell kill): > 100 µM
  TGI: 49 µM
NCI-H226
  GI50: 4.61 µM
  LC50 (concentration killing 50% of tumour cells): > 100 µM
  TGI: 29.6 µM
NCI-H322M
  GI50: 4.6 µM
  TGI: 18.5 µM
  CC50: 66.6 µM
NCI-H460
  GI50: 7.88 µM
  LC50: > 100 µM
  TGI: 31 µM
HCC 2998
  GI50: 3.55 µM
  TGI: 16.5 µM
  CC50: > 100 µM
HCT-15
  GI50: 3.83 µM
  TGI: 24.5 µM
  CC50: > 100 µM
KM12
  GI50: 6.38 µM
  TGI: 27.3 µM
  CC50: > 100 µM
SW-620
  GI50: 5.43 µM
  TGI: 49.5 µM
  CC50: > 100 µM
SF-295
  GI50: 7.69 µM
  TGI: 27.2 µM
  CC50: 83.9 µM
SNB-19
  GI50: 5.02 µM
  TGI: > 100 µM
  CC50: > 100 µM
SNB-75
  GI50: 2.65 µM
  TGI: 20.5 µM
  CC50: > 100 µM
M14
  GI50: 683 nM
  TGI: 39 µM
  CC50: > 100 µM
SK-MEL-28
  GI50: 161 nM
  TGI: 11.1 µM
  CC50: 61.2 µM
UACC-257
  GI50: 6.41 µM
  TGI: 73.6 µM
  CC50: > 100 µM
UACC-62
  GI50: 8.32 µM
  TGI: 96.9 µM
  CC50: > 100 µM
IGROV-1
  GI50: 17.4 µM
  TGI: 92.9 µM
  CC50: > 100 µM
OVCAR-3
  GI50: 3.35 µM
  TGI: 30.3 µM
  CC50: > 100 µM
A498
  GI50: 14.5 µM
  TGI: 33.7 µM
  CC50: 78.1 µM
ACHN
  GI50: 3.89 µM
  TGI: > 100 µM
  CC50: > 100 µM
SN12C
  GI50: 2.84 µM
  TGI: 74.9 µM
  CC50: > 100 µM
TK-10
  GI50: 11.6 µM
  TGI: 52.2 µM
  CC50: > 100 µM
UO-31
  GI50: 5.68 µM
  TGI: 19.7 µM
  CC50: 72.8 µM
PC-3
  GI50: 5.15 µM
  TGI: 77.6 µM
  CC50: > 100 µM
DU-145
  GI50: 5.22 µM
  TGI: 43.3 µM
  CC50: > 100 µM
MCF7
  GI50: 4.03 µM
  TGI: 22.2 µM
  CC50: > 100 µM
MDA-MB-231
  GI50: 2.63 µM
  TGI: 62.3 µM
  CC50: > 100 µM
[1]
  GI50: 2.96 µM
  TGI: 26.9 µM
  CC50: > 100 µM

Source: ChEMBL document CHEMBL1914423, “New imidazo[2,1-b]thiazole derivatives: synthesis, in vitro anticancer evaluation, and in silico studies” (Eur J Med Chem, 2011)
